We go through 7 compounds from ChEMBL document CHEMBL3393029, “Preactivated oxazaphosphorines designed for isophosphoramide mustard delivery as bulk form or nanoassemblies: synthesis and proof of concept” (J Med Chem, 2015).

Each structure is given as a SMILES string.

One data set has as its system KB. The data set is described as follows: Cytotoxicity against human KB cells. Format: functional, cell-based. The method in brief: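 KB3.1 was one of 12 human lines tested with nano-assembly formulations. Cells were seeded, then exposed after 24 h to 0.1–200 µM in DMEM or RPMI with 10% FBS at 37 °C and 5% CO2 for 72 h. MTS was read at 490 nm after 2–5 h. Six replicates per concentration; IC50 relative to untreated cells.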

The test system of data set [1] is Plasma. In words: Drug metabolism in mouse plasma assessed as 4-HO-IFO level measured after 2 hrs by HPLC-MS/MS method. It counts as ADME, cell-free. The method in brief:
(§1)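 Prodrugs, from acetonitrile stocks as bulk form or nano-assemblies, were incubated in mouse plasma at 37 °C for up to 24 h. 4-HO-IFO was trapped as its semicarbazone with semicarbazide (2 M in pH 7.4 buffer). It was quantified alongside the parent by isocratic C18 HPLC-ESI(+)-MS/MS with MRM, using hexamethyl phosphoramide as internal standard, over 50–5000 ng/mL. Results are given in ng/mL.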

Data set [2] is described as follows: Cytotoxicity against human RMS1 cells after 96 hrs by MTS assay. The conditions noted are these: RMS1, 96 h. Format: functional, cell-based. Summed up:
(§2)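 Human Ewing sarcoma A673 and rhabdomyosarcoma RMS-1 cells were grown in DMEM or RPMI with 10% FCS, penicillin and streptomycin at 37 °C under 5% CO2. […] MTS was then added for 2–5 h and absorbance read at 490 nm. Six replicates per concentration; IC50 versus untreated cells.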
On the technique in general: Tetrazolium dyes change colour on reduction, which living cells bring about.

Data set [3] relates to A673. In words: Cytotoxicity against human A673 cells after 96 hrs by MTS assay. It counts as functional, cell-based. The conditions noted are these: A673, 96 h. Summed up: as §2
In data set [4] the test system is Plasma. The data set is described as follows: Drug metabolism in mouse plasma assessed as 4-HO-IFO release measured after 0.5 hrs by HPLC-MS/MS method. It counts as ADME, cell-free. The method in brief: as §1
Data set [5] deals with Plasma. In words: Drug metabolism in mouse plasma assessed as 4-HO-IFO level measured after 2 to 24 hrs by HPLC-MS/MS method. It counts as ADME, cell-free. Summed up:
as §1

Data set [6] deals with Plasma. The data set is described as follows: Drug metabolism in mouse plasma assessed as 4-HO-IFO level measured after 6 hrs by HPLC-MS/MS method. Format: ADME, cell-free. The method in brief:
as §1

The nature of data set [7]: Cytotoxicity against human RMS1 cells after 72 hrs by MTS assay. It counts as functional, cell-based. The note with it: RMS1, 72 h. Summed up: as §2
The test system of data set [8] is Plasma. In words: Drug metabolism in mouse plasma assessed as 4-HO-IFO release measured after 2 hrs by HPLC-MS/MS method. It counts as ADME, cell-free. Summed up: as §1
Data set [9] deals with A673. In words: Cytotoxicity against human A673 cells after 72 hrs by MTS assay. The conditions noted are these: A673, 72 h. Format: functional, cell-based. The method in brief:
as §2

The test system of data set [10] is Plasma. The data set is described as follows: Drug metabolism in mouse plasma assessed as 4-HO-IFO release measured after 4 hrs by HPLC-MS/MS method. Format: ADME, cell-free. The method in brief: as §1

Regarding `CO[C@@H]1CCOP(=O)(NCCCl)N1CCCl` (some centres not stated), in the data set on KB, inhibition was half-maximal at 20 µM (IC50).
With `CO[C@H]1CCOP(=O)(NCCCl)N1CCCl` (some centres not stated), 22 µM corresponded to half-maximal inhibition with KB (IC50).
As for `CC(C)CCCC(C)CCOC1CCOP(=O)(NCCCl)N1CCCl` (configuration not stated), the Drug metabolism entry was “metabolite_detected” with Plasma [1] and 200 ng/mL with Plasma [4]. Further, the IC50 in [2] came to 11.3 µM; in the data set with A673 [3] it was 24.5 µM. Also, the Stability entry in the data set on Plasma [5] is “Stable”.
For the compound `COC1CCOP(=O)(NCCCl)N1CCCl` (mixture of isomers), the Drug metabolism result is “metabolite_detected” in the data set with Plasma [1], “metabolite_detected” in the data set with Plasma [6] and 1250 ng/mL in the data set on Plasma [8]. The IC50 in data set [7] stood at 3.8 µM; in the data set with A673 [9], 1.5 µM.
Turning to `CCCCCOC1CCOP(=O)(NCCCl)N1CCCl` (mixture of isomers), the IC50 turned out to be 5.3 µM in [7] and 17.7 µM in the data set with A673 [9].
With `CC(C)=CCC/C(C)=C/COC1CCOP(=O)(NCCCl)N1CCCl` (mixture of isomers), the Drug metabolism result in the data set on Plasma [1] was “metabolite_detected”; in the data set on Plasma [10], 350 ng/mL. Moreover, the IC50 in [7] came out at 9.3 µM; with A673 [9] it was 25.3 µM. Also, the Stability result in the data set with Plasma [5] is “Stable”.
For `CC(C)=CCC/C(C)=C/CC/C(C)=C/COC1CCOP(=O)(NCCCl)N1CCCl` (mixture of isomers), the Drug metabolism entry is “metabolite_detected” in the data set on Plasma [1] and 700 ng/mL with Plasma [4]. Moreover, the Stability result in the data set with Plasma [5] is given as “Stable”.

As a reminder, the IC50 is the concentration that inhibits the measured activity by half. Low values mean inhibition by little substance, high ones a need for much substance.
